Measurements pooled from the literature.
Each line is one published result; the experiments were not run side by side. pIC50, pKd, pKi: −log10 of the molar value.
PFF0160c: Dihydroorotate dehydrogenase (quinone), mitochondrial (PFF0160c, Plasmodium falciparum, UniProt Q08210)
Nectin-4: Nectin-4 (Homo sapiens, UniProt Q96NY8)
SIGMAR1: Sigma non-opioid intracellular receptor 1 (SIGMAR1, Homo sapiens, UniProt Q99720)
PFF0160c E182D: Dihydroorotate dehydrogenase (quinone), mitochondrial (PFF0160c, Plasmodium falciparum, UniProt Q08210, E182D)

Structure (SMILES)	target	read-out	mode	technique	measurement	result
CCCCOc1ccccc1C(=O)NCc1csc(-c2ccccc2)n1	PFF0160c	enzyme activity	inhibitor	absorbance	pIC50	6.38
CCCC[C@@H]1NC(=O)[C@H](Cc2ccc(O)cc2)NC(=O)[C@@H]2CCCN2C(=O)[C@H](CC(=O)O)NC(=O)[C@H](C)NC(=O)[C@H](Cc2ccccc2)NC(=O)[C@@H]2CSCCC(=O)N3CN(CN(C3)C(=O)CCSC[C@@H](C(=O)N[C@@H](C)C(N)=O)NC1=O)C(=O)CCSC[C@H](NC(=O)[C@H](C)NC(C)=O)C(=O)N[C@@H]([C@@H](C)CC)C(=O)N[C@@H](CCC(=O)O)C(=O)N[C@@H](CCC(=O)O)C(=O)N[C@H](CCCCNC(=O)CCc1cn(CCOCCOCCOCCN(CCOCCOCCOCCC(=O)N[C@H]3CSCCC(=O)N4CN5CN(C4)C(=O)CCSC[C@H](NC(=O)[C@@H](CC(=O)O)NC(=O)[C@H](Cc4cccc6ccccc46)NC(=O)[C@@H]4CCCN4C3=O)C(=O)N[C@@H](CCSC)C(=O)N[C@@H](CCCCNC(=N)N)C(=O)N[C@@H](CC(=O)O)C(=O)N[C@@H](Cc3c[nH]c4ccccc34)C(=O)N[C@@H](CO)C(=O)N[C@@H]([C@@H](C)O)C(=O)N3CCC[C@H]3C(=O)N3C[C@H](O)C[C@H]3C(=O)N[C@@H](Cc3c[nH]c4ccccc34)C(=O)N[C@H](C(N)=O)CSCCC5=O)CCOCCOCCOCCn3cc(CCC(=O)NCCCC[C@H]4NC(=O)[C@H](CCC(=O)O)NC(=O)[C@H](CCC(=O)O)NC(=O)[C@H]([C@@H](C)CC)NC(=O)[C@@H](NC(=O)[C@H](C)NC(C)=O)CSCCC(=O)N5CN6CN(C5)C(=O)CCSC[C@H](NC(=O)[C@H](Cc5ccc(O)cc5)NC(=O)[C@H](CCC(N)=O)NC4=O)C(=O)N[C@@H](Cc4ccccc4)C(=O)N[C@@H](C)C(=O)N[C@@H](CC(=O)O)C(=O)N4CCC[C@H]4C(=O)N[C@@H](Cc4ccc(O)cc4)C(=O)N[C@@H](CCCC)C(=O)N[C@H](C(=O)N[C@@H](C)C(N)=O)CSCCC6=O)nn3)nn1)C(=O)N[C@@H](CCC(N)=O)C(=O)N[C@@H](Cc1ccc(O)cc1)C(=O)N2	Nectin-4	binding	–	SPR	pKd	8.17
CCCCN(C)CC#Cc1ccc2[nH]c(C)c(Cl)c(=O)c2c1	PFF0160c	enzyme activity	inhibitor	absorbance	pIC50	5.34
N[C@@H](C[C@]1(C(=O)O)C[C@H]2OC[C@@H](O)[C@@H](O)[C@H]2O1)C(=O)O	Glutamate receptor ionotropic, kainate 2 (Grik2, Rattus norvegicus, UniProt P42260, A518T/Y443F)	ligand displacement	–	radioligand	pKi	6.01
CCCC[C@@H]1NC(=O)[C@H](Cc2ccc(O)cc2)NC(=O)[C@@H]2CCCN2C(=O)[C@H](CC(=O)O)NC(=O)[C@H](C)NC(=O)[C@H](Cc2ccccc2)NC(=O)[C@@H]2CSCCC(=O)N3CN(CN(C3)C(=O)CCSC[C@H](NC(C)=O)C(=O)N[C@@H](CC(C)(C)C)C(=O)N3CCC[C@H]3C(=O)N[C@@H](CCC(=O)O)C(=O)N[C@H](CCCCNC(=O)CCc3cn(CCOCCOCCOCCN(CCOCCOCCOCCC(=O)N[C@H]4CSCCC(=O)N5CN6CN(C5)C(=O)CCSC[C@H](NC(=O)[C@@H](CC(=O)O)NC(=O)[C@H](Cc5cccc7ccccc57)NC(=O)[C@@H]5CCCN5C4=O)C(=O)N[C@@H](CCSC)C(=O)N[C@@H](CCCCNC(=N)N)C(=O)N[C@@H](CC(=O)O)C(=O)N[C@@H](Cc4c[nH]c5ccccc45)C(=O)N[C@@H](CO)C(=O)N[C@@H]([C@@H](C)O)C(=O)N4CCC[C@H]4C(=O)N4C[C@H](O)C[C@H]4C(=O)N[C@@H](Cc4c[nH]c5ccccc45)C(=O)N[C@H](C(N)=O)CSCCC6=O)CCOCCOCCOCCn4cc(CCC(=O)NCCCC[C@H]5NC(=O)[C@H](CCC(=O)O)NC(=O)[C@@H]6CCCN6C(=O)[C@H](CC(C)(C)C)NC(=O)[C@@H](NC(C)=O)CSCCC(=O)N6CN7CN(C6)C(=O)CCSC[C@H](NC(=O)[C@H](Cc6ccc(O)cc6)NC(=O)[C@@H]6CCCN6C5=O)C(=O)N[C@@H](Cc5ccccc5)C(=O)N[C@@H](C)C(=O)N[C@@H](CC(=O)O)C(=O)N5CCC[C@H]5C(=O)N[C@@H](Cc5ccc(O)cc5)C(=O)N[C@@H](CCCC)C(=O)N[C@H](C(N)=O)CSCCC7=O)nn4)nn3)C(=O)N3CCC[C@H]3C(=O)N[C@@H](Cc3ccc(O)cc3)C(=O)N2)C(=O)CCSC[C@@H](C(N)=O)NC1=O	Nectin-4	binding	–	SPR	pKd	8.41
Cc1cc(NC(=O)c2cc(S(=O)(=O)N3CCCCC3)ccc2C)no1	PFF0160c	enzyme activity	inhibitor	absorbance	pIC50	5.77
CC(CN1c2ccccc2Sc2ccccc21)N(C)C (stereo not drawn)	SIGMAR1	ligand displacement	–	radioligand	pKi	6.36
Cc1cc(F)ccc1NS(=O)(=O)c1ccc(-c2ccoc2)s1	PFF0160c E182D	enzyme activity	inhibitor	absorbance	pIC50	< 5.00
Cc1cccc(CN2CCN(C(c3ccccc3)c3ccc(Cl)cc3)CC2)c1 (stereo not drawn)	SIGMAR1	ligand displacement	–	radioligand	pKi	5.90
CCCC[C@@H]1NC(=O)[C@H](Cc2ccc(O)cc2)NC(=O)[C@@H]2CCCN2C(=O)[C@H](CC(=O)O)NC(=O)[C@H](C)NC(=O)[C@H](Cc2ccccc2)NC(=O)[C@@H]2CSCCC(=O)N3CN(CN(C3)C(=O)CCSCCC(=O)N[C@@H](CC(C)(C)C)C(=O)N3CCC[C@H]3C(=O)N[C@@H](CCC(=O)O)C(=O)N[C@H](CCCCNC(=O)CCc3cn(CCOCCOCCOCCN(CCOCCOCCOCCC(=O)N[C@H]4CSCCC(=O)N5CN6CN(C5)C(=O)CCSC[C@H](NC(=O)[C@@H](CC(=O)O)NC(=O)[C@H](Cc5cccc7ccccc57)NC(=O)[C@@H]5CCCN5C4=O)C(=O)N[C@@H](CCSC)C(=O)N[C@@H](CCCCNC(=N)N)C(=O)N[C@@H](CC(=O)O)C(=O)N[C@@H](Cc4c[nH]c5ccccc45)C(=O)N[C@@H](CO)C(=O)N[C@@H]([C@@H](C)O)C(=O)N4CCC[C@H]4C(=O)N4C[C@H](O)C[C@H]4C(=O)N[C@@H](Cc4c[nH]c5ccccc45)C(=O)N[C@H](C(N)=O)CSCCC6=O)CCOCCOCCOCCn4cc(CCC(=O)NCCCC[C@H]5NC(=O)[C@H](CCC(=O)O)NC(=O)[C@@H]6CCCN6C(=O)[C@H](CC(C)(C)C)NC(=O)CCSCCC(=O)N6CN7CN(C6)C(=O)CCSC[C@H](NC(=O)[C@H](Cc6ccc(O)cc6)NC(=O)[C@@H]6CCCN6C5=O)C(=O)N[C@@H](Cc5ccccc5)C(=O)N[C@@H](C)C(=O)N[C@@H](CC(=O)O)C(=O)N5CCC[C@H]5C(=O)N[C@@H](Cc5ccc(O)cc5)C(=O)N[C@@H](CCCC)C(=O)NCCSCCC7=O)nn4)nn3)C(=O)N3CCC[C@H]3C(=O)N[C@@H](Cc3ccc(O)cc3)C(=O)N2)C(=O)CCSCCNC1=O	Nectin-4	binding	–	SPR	pKd	8.40
FC(F)(F)c1ccc2c(c1)N(CCCN1CCN(CCCl)CC1)c1ccccc1S2	SIGMAR1	ligand displacement	–	radioligand	pKi	6.24
Oc1cc(NC[C@H]2CCC[C@@H]2NCc2cc(Br)cc(Br)c2)nc2ccccc12	PFF0160c E182D	enzyme activity	inhibitor	absorbance	pIC50	< 5.00
CN(C)CCC(c1ccc(Cl)cc1)c1ccccn1 (stereo not drawn)	SIGMAR1	ligand displacement	–	radioligand	pKi	5.88
CCCC[C@@H]1NC(=O)[C@H](Cc2ccc(O)cc2)NC(=O)[C@@H]2CCCN2C(=O)[C@H](CC(=O)O)NC(=O)[C@H](C)NC(=O)[C@H](Cc2ccccc2)NC(=O)[C@@H]2CSCCC(=O)N3CN(CN(C3)C(=O)CCSC[C@@H](C(=O)N[C@@H](C)C(N)=O)NC1=O)C(=O)CCSC[C@H](NC(C)=O)C(=O)N[C@@H](CC(C)(C)C)C(=O)N1CCC[C@H]1C(=O)N[C@@H](CCC(=O)O)C(=O)N[C@H](CCCCNC(=O)CCc1cn(CCOCCOCCOCCOCCOCCC(=O)NCCCC[C@H]3NC(=O)[C@H](Cc4cccc5ccccc45)NC(=O)[C@@H]4CCCN4C(=O)CCSCCC(=O)N4CN5CN(C4)C(=O)CCSC[C@H](NC3=O)C(=O)N[C@@H](CCSC)C(=O)N[C@@H](CCCCNC(=N)N)C(=O)N[C@@H](CC(=O)O)C(=O)N[C@@H](Cc3c[nH]c4ccccc34)C(=O)N[C@@H](CO)C(=O)N[C@@H]([C@@H](C)O)C(=O)N3CCC[C@H]3C(=O)N3C[C@H](O)C[C@H]3C(=O)N[C@@H](Cc3c[nH]c4ccccc34)C(=O)N[C@H](C(N)=O)CSCCC5=O)nn1)C(=O)N1CCC[C@H]1C(=O)N[C@@H](Cc1ccc(O)cc1)C(=O)N2	Nectin-4	binding	–	SPR	pKd	8.66
O=C(c1ccc(F)cc1)C1CCN(C2Cc3ccccc3CC2O)CC1 (single isomer, unassigned; (-))	Vesicular acetylcholine transporter (SLC18A3, Homo sapiens, UniProt Q16572)	ligand displacement	–	radioligand	pKi	7.61
